Results collected from several papers.
Compare with care: the assays were run in different laboratories.
Target: Tyrosine-protein kinase TXK (TXK, Homo sapiens, UniProt P42681)
Residues used in one study (P42681 1-527): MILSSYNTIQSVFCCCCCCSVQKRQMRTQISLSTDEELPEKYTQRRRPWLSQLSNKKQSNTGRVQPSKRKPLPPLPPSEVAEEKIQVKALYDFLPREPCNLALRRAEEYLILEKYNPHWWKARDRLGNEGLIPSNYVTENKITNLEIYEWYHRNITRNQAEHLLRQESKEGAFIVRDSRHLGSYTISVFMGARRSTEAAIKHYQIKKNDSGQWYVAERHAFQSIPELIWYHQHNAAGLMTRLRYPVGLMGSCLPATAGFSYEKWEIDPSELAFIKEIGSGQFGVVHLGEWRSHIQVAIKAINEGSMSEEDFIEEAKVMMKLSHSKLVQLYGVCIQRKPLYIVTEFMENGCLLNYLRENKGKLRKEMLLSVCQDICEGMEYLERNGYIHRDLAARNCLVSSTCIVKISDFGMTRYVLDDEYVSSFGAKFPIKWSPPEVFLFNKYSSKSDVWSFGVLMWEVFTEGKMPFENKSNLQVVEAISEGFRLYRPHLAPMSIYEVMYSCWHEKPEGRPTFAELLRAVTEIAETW

| SMILES | read-out | action | method | tested at | quantity | value |
| --- | --- | --- | --- | --- | --- | --- |
| CCCS(=O)(=O)Nc1ccc(F)c(C(=O)c2c[nH]c3ncc(-c4ccc(Cl)cc4)cc23)c1F | enzyme activity | inhibitor |  | 1 µM | inhibition | < 10% |
| O=C1NC(=O)c2cc(Nc3ccc(F)cc3)c(Nc3ccc(F)cc3)cc21 | cell-free assay |  |  | 0.5 µM | remaining signal | 84.1% |
| Cc1cc(NC(=O)c2cccc3cc(-c4cccc5[nH]nc(N)c45)ccc23)ccc1F | enzyme activity | inhibitor |  | 0.1 µM | activity vs control | 123% |
| NS(=O)(=O)c1cc(NC(=O)Cc2ccccc2)ccc1Oc1cccc(Cl)c1 | binding |  | competition with immobilised ligand | 1 µM | remaining binding | 92% |
| CC(C)(C)c1nc(-c2cccc(NS(=O)(=O)c3c(F)cccc3F)c2F)c(-c2ccnc(N)n2)s1 | enzyme activity | inhibitor | radiometric | 1 µM | remaining activity | 88% |
| O=C1Nc2ccc(Cl)cc2C1=Cc1cc(Cl)c(O)c(Cl)c1 | cell-free assay |  |  | 0.5 µM | remaining signal | 86.6% |
| COc1cc2nccc(Oc3ccc(NC(=O)c4c5n(n(-c6ccc(F)cc6)c4=O)CCCC5)cc3)c2cc1OC | enzyme activity | inhibitor |  | 0.1 µM | inhibition | -2% |
| O=C(Nc1cnn(-c2csc(C(=O)NC3COC3)c2)c1)Nc1ccccc1Cl | enzyme activity | inhibitor |  | 5 µM | remaining activity | 89.8% |
| CCCCN(CCCC)C(=O)CN1C[C@@H](c2cc(OC)c3c(c2)OCO3)[C@H](C(=O)O)[C@H]1CC(C)(C)CCC | cell-free assay |  | competition with immobilised ligand | 1 µM | remaining binding | 100% |
| Cc1ccc(C(=O)NCc2ccsc2)cc1C#Cc1cn(C(C)C)c2ncnc(N)c12 | enzyme activity | inhibitor |  | 1 µM | activity vs control | 36% |
| CC(C)(O)[C@H]1CC[C@H](Nc2ccc3ncc(-c4cccc(C(F)(F)F)c4)n3n2)CC1 | enzyme activity | inhibitor |  | 1 µM | remaining activity | 62.6% |
| O=C(NS(=O)(=O)c1ccc(NCC2CCOCC2)c([N+](=O)[O-])c1)c1ccc(N2CCN(Cc3ccc(C(F)(F)F)cc3-c3ccc(Cl)cc3)CC2)cc1Oc1cnc2[nH]ccc2c1 | cell-free assay |  | competition with immobilised ligand | 1 µM | remaining binding | 94% |
| Cc1ccc(C(=O)Nc2ccc(CN3CCN(C)CC3)c(C(F)(F)F)c2)cc1C#Cc1cnc2cccnn12 | enzyme activity | inhibitor |  | 23.5 nM | remaining activity | 25% |
| O=C(N[C@H]1CCCCC/C=C\C2C[C@@]2(C(=O)O)NC(=O)[C@@H]2C[C@@H](Oc3ccncc3)CN2C1=O)OC1CCCC1 (stereo partly shown) | binding |  | competition with immobilised ligand | 1 µM | remaining binding | 87% |
| CCCOc1ccc(OC)c(F)c1C(=O)c1ccc(C(=O)N[C@@H]2CNC[C@H]2NC(=O)c2ccc3[nH]ncc3c2)cc1 | enzyme activity | inhibitor |  | 10 µM | remaining activity | 64% |
| Cc1c(NC(=O)c2cc(C(N)=O)nc3cc(F)ccc23)c(C(F)(F)F)nn1Cc1ccc(C#N)cc1 | binding |  | competition with immobilised ligand | 1 µM | remaining binding | 99% |
| COc1cc2ncnc(Nc3ccc(Oc4ccccc4)cc3C)c2cc1OC | enzyme activity | inhibitor |  | 1 µM | inhibition | 16% |
| Oc1ccc(-c2nc(-c3ccncc3)c(-c3ccc(F)cc3)[nH]2)cc1 | cell-free assay |  |  | 0.5 µM | remaining signal | 78.5% |
| O=C(NCc1ncc(C(F)(F)F)cc1Cl)c1ccc2c(c1)C1(CCS(=O)(=O)CC1)[C@@H](C1CC1)N2S(=O)(=O)c1ccc(F)cc1 | binding |  | competition with immobilised ligand | 1 µM | remaining binding | 83% |
